Activity calls are given as the source filed them. The calls are words filed in the database; no cut-off is given here.
Key:
[1] = test system: Huh-7; assay: Cytotoxicity against human HuH7 cells assessed as decrease in cell viability after 72 hrs by WST1 assay; format: functional, cell-based
How it was run: (§1)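 Seeded 1×10^4 cells per well, cultured overnight, then exposed to compound for 72 h; controls got 0.1% EtOH. Medium with WST-1 (0.5 mM WST-1, 0.02 mM 1-PMS) added, 60 min at 37 °C, absorbance 438 nm (reference 620 nm). Viability = treated absorbance/control absorbance × 100 (%).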

[2] = test system: A549; assay: Cytotoxicity against human A549 cells assessed as decrease in cell viability after 72 hrs by WST1 assay; format: functional, cell-based; how it was run: as §1
[3] = target: T1, Tyrosine-protein phosphatase non-receptor type 1 (Homo sapiens) (UniProt P18031); assay: Inhibition of PTP1B (unknown origin) at 15.2 to 16 uM using pNPP as substrate preincubated for 10 mins followed by substrate addition measured after 30 mins
T1 sequence (whole entry): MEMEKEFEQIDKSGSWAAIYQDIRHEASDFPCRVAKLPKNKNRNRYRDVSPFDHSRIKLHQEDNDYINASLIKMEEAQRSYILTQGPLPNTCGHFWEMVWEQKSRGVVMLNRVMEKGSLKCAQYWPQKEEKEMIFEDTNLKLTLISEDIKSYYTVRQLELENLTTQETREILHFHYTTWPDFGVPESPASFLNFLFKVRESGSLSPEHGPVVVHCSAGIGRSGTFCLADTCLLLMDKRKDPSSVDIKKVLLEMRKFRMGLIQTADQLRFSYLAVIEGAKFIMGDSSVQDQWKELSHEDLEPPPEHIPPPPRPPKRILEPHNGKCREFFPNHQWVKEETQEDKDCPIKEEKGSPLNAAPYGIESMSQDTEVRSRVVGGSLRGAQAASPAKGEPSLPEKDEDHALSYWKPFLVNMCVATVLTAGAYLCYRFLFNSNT
How it was run: (§2)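 Enzyme (0.5 μg/mL stock) in 50 mM citrate pH 6.0, 0.1 M NaCl, 1 mM DTT, 1 mM EDTA; sample added in CH3OH, preincubated 10 min at 37 °C. pNPP (4.0 mM stock) started reaction, 30 min at 37 °C, stopped with 10 M NaOH; p-nitrophenol read at 405 nm. Inhibition (%) = [1 − (sample − blank)/(control − blank)] × 100; oleanolic acid positive control.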

[4] = target: T2, Tyrosine-protein phosphatase non-receptor type 1 (Homo sapiens, UniProt P18031); assay: Inhibition of PTP1B (unknown origin) using pNPP as substrate preincubated for 10 mins followed by substrate addition measured after 30 mins; how it was run: as §2
T2 sequence (P18031 whole entry): T1 sequence (whole entry)

SMILES | Activity [1] | Activity [2] | inhibition [3] | IC50 [4] [µM]
CC(=O)N[C@H]1[C@H](O[C@@H]2CO[C@@H](O[C@H]3CC[C@@]4(C)[C@@H](CCC5=C6[C@@H](O)C[C@H]([C@H](C)CC(=O)C=C(C)C)[C@@]6(C)CC[C@@]54O)C3(C)C)[C@H](O[C@@H]3O[C@H](CO[C@@H]4O[C@H](CO)[C@@H](O)[C@H](O)[C@H]4O[C@@H]4O[C@H](CO)[C@@H](O)[C@H](O)[C@H]4O)[C@@H](O)[C@H](O)[C@H]3NC(C)=O)[C@H]2O)O[C@H](CO)[C@H](O)[C@@H]1O | inactive | inactive | inactive | 
CCCCCCCC(C)CCC/C(O)=C1\C(=O)C(C)N(C)C1=O (stereo not drawn) [MELOPHLIN C] |  |  |  | 14.6
CC(=O)N[C@H]1[C@H](O[C@@H]2CO[C@@H](O[C@H]3CC[C@]4(C)C5=C(CC[C@H]4C3(C)C)[C@@H]3CC[C@H]([C@H](C)CC(=O)CC(C)(C)O)[C@@]3(C)CC5)[C@H](O[C@@H]3O[C@H](CO[C@@H]4O[C@H](CO)[C@@H](O)[C@H](O)[C@H]4O[C@@H]4O[C@H](CO)[C@@H](O)[C@H](O)[C@H]4O)[C@@H](O)[C@H](O)[C@H]3NC(C)=O)[C@H]2O)O[C@H](CO)[C@H](O)[C@@H]1O | inactive | inactive | inactive | 
CC(=O)N[C@H]1[C@H](O[C@@H]2CO[C@@H](O[C@H]3CC[C@]4(C)C5=C(CC[C@H]4C3(C)C)[C@@H]3CC[C@H]([C@H](C)CC(=O)C=C(C)C)[C@@]3(C)CC5)[C@H](O[C@@H]3O[C@H](CO[C@@H]4O[C@H](CO)[C@@H](O)[C@H](O)[C@H]4O[C@@H]4O[C@H](CO)[C@@H](O)[C@H](O)[C@H]4O)[C@@H](O)[C@H](O)[C@H]3NC(C)=O)[C@H]2O)O[C@H](CO)[C@H](O)[C@@H]1O | inactive | inactive | inactive | 
CC(=O)C[C@@H](C)[C@H]1CC[C@H]2C3=C(CC[C@]12C)[C@@]1(C)CC[C@H](O[C@@H]2OC[C@@H](O[C@@H]4O[C@H](CO)[C@H](O)[C@H](O)[C@H]4NC(C)=O)[C@H](O)[C@H]2O[C@@H]2O[C@H](CO[C@@H]4O[C@H](CO)[C@@H](O)[C@H](O)[C@H]4O[C@@H]4O[C@H](CO)[C@@H](O)[C@H](O)[C@H]4O)[C@@H](O)[C@H](O)[C@H]2NC(C)=O)C(C)(C)[C@@H]1CC3 | inactive | inactive | inactive | 

From ChEMBL document CHEMBL4002622, “A tetramic acid derivative with protein tyrosine phosphatase 1B inhibitory activity and a new nortriterpene glycoside from the Indonesian marine sponge Petrosia sp” (Bioorg Med Chem Lett, 2017)
